Bounds are passed on as bounds.

In general, IC50 refers to the point on the concentration scale where inhibition reaches its midpoint.

The target in one experiment is Cathepsin L (Homo sapiens, UniProt P07711). Description: Cathepsin activity assay, z-Phe-Arg-AMC substrate, cathepsin L. The note with it: read-out: IC50 Cathepsin L, pH 5.5, tested under 10 μM. It counts as biochemical. In a few lines:
(§1)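 Cathepsin activity was read fluorimetrically on a microplate reader with z-Phe-Arg-AMC as substrate. Activity data were fitted to a linearized curve, and IC50 was read from that curve.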

For a further experiment, the target named is T1, Cathepsin K (Homo sapiens, UniProt P43235).
T1 sequence (P43235 115-329): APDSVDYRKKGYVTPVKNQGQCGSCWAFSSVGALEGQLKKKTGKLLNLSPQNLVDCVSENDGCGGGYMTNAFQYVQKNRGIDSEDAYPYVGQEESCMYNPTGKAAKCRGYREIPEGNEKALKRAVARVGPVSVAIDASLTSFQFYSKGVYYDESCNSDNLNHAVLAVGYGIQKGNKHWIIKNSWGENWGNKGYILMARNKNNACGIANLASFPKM
Description: Cathepsin activity assay, z-Phe-Arg-AMC substrate, cathepsin K. It counts as biochemical. Particulars: read-out: IC50 Cathepsin K, pH 5.5, tested under 10 μM. In a few lines:
as §1

The subject of another experiment is pro-MMP-2. The note with it: <50 μmol L^−1; cited from earlier work.
In the next experiment the test system is activated form of MMP-2. Particulars: <50 μmol L^−1; cited from earlier work.

Cathepsin L, sequence (P07711 114-333, species assumed): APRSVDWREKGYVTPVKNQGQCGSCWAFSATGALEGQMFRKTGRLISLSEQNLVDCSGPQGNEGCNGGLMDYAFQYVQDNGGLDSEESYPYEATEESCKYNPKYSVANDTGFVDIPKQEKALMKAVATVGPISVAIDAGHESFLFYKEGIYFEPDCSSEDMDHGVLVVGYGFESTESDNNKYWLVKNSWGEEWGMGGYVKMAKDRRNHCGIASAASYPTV

For the compound `[Cl-].[Cl-].[Cl-].[Gd+3]` [GdCl36H2O], the IC50 at Cathepsin L and on Cathepsin K was over 10 µM throughout.

As for `[Cl][Eu]([Cl])[Cl]` [EuCl3·6H2O], the 50% inhibitory concentration (IC50) at Cathepsin L and on Cathepsin K was over 10 µM in each case.

For `[Cl-].[Cl-].[Cl-].[Tb+3]` [TbCl3·6H2O], the IC50 on Cathepsin L and at Cathepsin K was over 10 µM throughout.

For `O.O.O.O.O.O.O.[Cl-].[Cl-].[Cl-].[La+3]` [LaCl3·7H2O], the “effect on activity and expression of pro-MMP-2” value with pro-MMP-2 is “inhibits the activity and expression of pro-MMP-2”. In addition, the “effect on the activated form of MMP-2” value with activated form of MMP-2 is reported as “does not suppress the activated form of MMP-2”.

Consider `[Cl-].[Cl-].[Cl-].[La+3]` [LaCl3·7H2O], for which the IC50 at Cathepsin L and at Cathepsin K was over 10 µM throughout.

For `[Cl][Yb]([Cl])[Cl]` [YbCl3·6H2O], the IC50 on Cathepsin L and on Cathepsin K was over 10 µM throughout.

The values above are taken from paper PMC9079887 (RSC Advances, 2018).
